Source: paper PMC3529859 (Leukemia, 2012)

Key:
Assay type in all cases: cell-based, human
[1] = test system: SCF-enhanced degranulation of primary HuMCs; assay: SCF-enhanced degranulation of HuMCs; conditions: Ag 0.1 ng/ml + SCF 10 ng/ml; up to 1000 nM
[2] = test system: FcεRI-mediated degranulation of primary HuMCs; assay: FcεRI-mediated degranulation of HuMCs; conditions: Ag 1 ng/ml; inhibition observed only at 1000 nM
[3] = test system: KIT D816V+ primary bone marrow mast cells; conditions: 1 µM (1000 nM); 7 d; SCF 100 ng/ml; KIT D816V-positive patients n=5
Outline: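 Bone marrow mononuclear cells from patients with systemic mastocytosis (WHO criteria, IRB-approved protocol, informed consent), with KIT D816V status determined by PCR/RFLP. Cells were incubated with test compound at 0, 100 or 1000 nM in 0.1% DMSO for 7 d with SCF (100 ng/ml), then mast cell viability was assessed.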

SMILES	effect on SCF-enhanced degranulation [1]	effect on FcεRI mediated mast cell degranulation [2]	reduction in the viability of mast cells [3]
Cc1ccc(NC(=O)c2ccc(CN3CCN(C)CC3)cc2)cc1Nc1nccc(-c2cccnc2)n1 [imatinib]	inhibited SCF-enhanced degranulation at the highest concentration	minimal effects	–
CO[C@@H]1[C@H](N(C)C(=O)c2ccccc2)C[C@H]2O[C@]1(C)n1c3ccccc3c3c4c(c5c6ccccc6n2c5c31)C(=O)NC4 [PKC 412]	–	–	88%
